Results on three molecules are retold here after ChEMBL document CHEMBL4715843, “NO-releasing STAT3 inhibitors suppress BRAF-mutant melanoma growth” (Eur J Med Chem, 2020).

Activity calls are given as the source filed them. The rule behind the calls is not given here.

A short description of test [1]: Drug metabolism in pH 7.4 phosphate buffer assessed as nitric oxide release at 100 uM measured after 48 hrs by Griess reagent based colorimetric method. In short, it runs like this: (§1)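 Compound at 100 µM was held at room temperature in pH 7.4 phosphate buffer with 5 mM DTT and 2% DMSO for 2 or 48 h. Griess reagent was added, and after 30 min absorbance was read at 548 nm. NO release (mol NO/mol compound) was derived from a sodium nitrite calibration curve.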

The target in test [2] is T1, Signal transducer and activator of transcription 3 (Homo sapiens, UniProt P40763). In words: Inhibition of STAT3 phosphorylation at S727 residue in human SB-590885-resistant 451Lu cells measured after 12 hrs by Western blot analysis. To be noted: dose 10-25 µM. The method in brief: (§2)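 451 Lu and MEL 1617 pairs, sensitive and resistant; resistant lines maintained in RPMI with 1 µM PLX4720. Treated with 10 and 25 µM for 12 h versus DMSO. Lysates (60 µg protein, 10% SDS-PAGE) immunoblotted for Ser727- and Tyr705-phospho-STAT3, total STAT3, total PAX3, with actin.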
(In general: A western blot detects proteins with antibodies after separation by electrophoresis.)

Test [3] concerns the target T1, Signal transducer and activator of transcription 3. Nature of the test: Inhibition of STAT3 phosphorylation at S727 residue in human SB-590885-sensitive MEL1617 cells at 10 to 25 uM measured after 12 hrs by Western blot analysis. The class given is cell-based. To be noted: dose 10-25 µM. In short, it runs like this:
as §2

The target is the same in test [4]. Nature of the test: Inhibition of STAT3 in human SB-590885-sensitive MEL1617 cells assessed as reduction in PAX3 expression at 10 to 25 uM measured after 12 hrs by Western blot analysis. As to conditions: dose 10-25 µM. It is filed as cell-based. The method in brief: as §2
The target is the same in test [5]. In words: Inhibition of STAT3 in human SB-590885-resistant 451Lu cells assessed as reduction in PAX3 expression measured after 12 hrs by Western blot analysis. As to conditions: dose 10-25 µM. In short, it runs like this: as §2
The target is the same in test [6]. Nature of the test: Inhibition of STAT3 phosphorylation at Y705 residue in human SB-590885-sensitive 451Lu cells measured after 12 hrs by Western blot analysis. As to conditions: dose 10-25 µM. In short, it runs like this:
as §2

Test [7] has the same target. In words: Inhibition of STAT3 phosphorylation at Y705 residue in human SB-590885-resistant 451Lu cells measured after 12 hrs by Western blot analysis. As to conditions: dose 10-25 µM. The method in brief:
as §2

Test [8] has the same target. Nature of the test: Inhibition of STAT3 phosphorylation at S727 residue in human SB-590885-sensitive 451Lu cells measured after 12 hrs by Western blot analysis. As to conditions: dose 10-25 µM. The method in brief: as §2
Test [9] shares this target. Nature of the test: Inhibition of STAT3 phosphorylation at S727 residue in human SB-590885-resistant MEL1617 cells at 10 to 25 uM measured after 12 hrs by Western blot analysis. It is filed as cell-based. As to conditions: dose 10-25 µM. In short, it runs like this:
as §2

The nature of test [10]: Drug metabolism in pH 7.4 phosphate buffer assessed as nitric oxide release at 100 uM measured after 2 hrs by Griess reagent based colorimetric method. The method in brief:
as §1

Test [11] has as its target T1, Signal transducer and activator of transcription 3. In words: Inhibition of STAT3 phosphorylation at Y705 residue in human SB-590885-resistant MEL1617 cells at 10 to 25 uM measured after 12 hrs by Western blot analysis. It is filed as cell-based. To be noted: dose 10-25 µM. In short, it runs like this:
as §2

Test [12] has the same target. Nature of the test: Inhibition of STAT3 phosphorylation at Y705 residue in human SB-590885-sensitive MEL1617 cells at 10 to 25 uM measured after 12 hrs by Western blot analysis. The class given is cell-based. To be noted: dose 10-25 µM. In short, it runs like this: as §2
Test [13] has the same target. Nature of the test: Inhibition of STAT3 in human SB-590885-resistant MEL1617 cells assessed as reduction in PAX3 expression at 10 to 25 uM measured after 12 hrs by Western blot analysis. The class given is cell-based. To be noted: dose 10-25 µM. In short, it runs like this:
as §2

Test [14] has the same target. In words: Inhibition of STAT3 in human SB-590885-sensitive 451Lu cells assessed as reduction in PAX3 expression measured after 12 hrs by Western blot analysis. To be noted: dose 10-25 µM. The method in brief: as §2
A further test has as its system RPMI-8226. In words: Anticancer activity against human RPMI-8226 cells assessed as cell growth inhibition at 10 uM measured after 48 hrs by SRB assay relative to control. To be noted: read-out: GI. The class given is functional. In short, it runs like this:
(§3)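 NCI 60-cell-line screen. Cells in RPMI with 5% FBS were plated at 5,000–40,000 cells/well by doubling time and preincubated 24 h at 37 °C. Compound was added at a single 10 µM for 48 h, then cells were fixed with cold TCA (10% final) and stained with 0.4% SRB. Absorbance at 515 nm gave percent growth versus untreated control and time-zero cells.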
On the technique in general: The SRB assay estimates cell density from bound dye.

In a further test the test system is K562. In words: Anticancer activity against human K562 cells assessed as cell growth inhibition at 10 uM measured after 48 hrs by SRB assay relative to control. It is filed as functional. To be noted: read-out: GI. In short, it runs like this: as §3
For another test, the system named is A549. Nature of the test: Anticancer activity against human A549 cells assessed as cell growth inhibition at 10 uM measured after 48 hrs by SRB assay. It is filed as functional, cell-based. The method in brief: as §3
A further test concerns T47D. In words: Anticancer activity against human T47D cells assessed as cell growth inhibition at 10 uM measured after 48 hrs by SRB assay relative to control. As to conditions: read-out: GI. It is filed as functional. The method in brief:
as §3

Another test deals with COLO 205. In words: Anticancer activity against human COLO 205 cells assessed as cell growth inhibition at 10 uM measured after 48 hrs by SRB assay. The class given is functional, cell-based. In short, it runs like this: as §3
Another test concerns CCRF-CEM. In words: Anticancer activity against human CCRF-CEM cells assessed as cell growth inhibition at 10 uM measured after 48 hrs by SRB assay relative to control. The class given is functional. To be noted: read-out: GI. The method in brief: as §3
For a further test, the system named is MOLT-4. Nature of the test: Anticancer activity against human MOLT-4 cells assessed as cell growth inhibition at 10 uM measured after 48 hrs by SRB assay relative to control. As to conditions: read-out: GI. It is filed as functional. The method in brief: as §3
The test system of the next test is HL-60(TB). Nature of the test: Anticancer activity against human HL-60(TB) cells assessed as cell growth inhibition at 10 uM measured after 48 hrs by SRB assay relative to control. It is filed as functional. As to conditions: read-out: GI. The method in brief: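 NCI 60-cell-line screen, single dose 10 µM, DMSO stock diluted in complete medium with gentamicin. Cells in RPMI with 5% FBS, plated at density set by doubling time, preincubated 24 h, then exposed 48 h at 37 °C, 5% CO2. TCA fixation, SRB staining, absorbance at 515 nm. Percent growth taken relative to untreated control and time-zero cell number.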

In the next test the test system is NCI-H522. Nature of the test: Anticancer activity against human NCI-H522 cells assessed as cell growth inhibition at 10 uM measured after 48 hrs by SRB assay. It is filed as functional, cell-based. In short, it runs like this:
as §3

T1 sequence (P40763 whole entry): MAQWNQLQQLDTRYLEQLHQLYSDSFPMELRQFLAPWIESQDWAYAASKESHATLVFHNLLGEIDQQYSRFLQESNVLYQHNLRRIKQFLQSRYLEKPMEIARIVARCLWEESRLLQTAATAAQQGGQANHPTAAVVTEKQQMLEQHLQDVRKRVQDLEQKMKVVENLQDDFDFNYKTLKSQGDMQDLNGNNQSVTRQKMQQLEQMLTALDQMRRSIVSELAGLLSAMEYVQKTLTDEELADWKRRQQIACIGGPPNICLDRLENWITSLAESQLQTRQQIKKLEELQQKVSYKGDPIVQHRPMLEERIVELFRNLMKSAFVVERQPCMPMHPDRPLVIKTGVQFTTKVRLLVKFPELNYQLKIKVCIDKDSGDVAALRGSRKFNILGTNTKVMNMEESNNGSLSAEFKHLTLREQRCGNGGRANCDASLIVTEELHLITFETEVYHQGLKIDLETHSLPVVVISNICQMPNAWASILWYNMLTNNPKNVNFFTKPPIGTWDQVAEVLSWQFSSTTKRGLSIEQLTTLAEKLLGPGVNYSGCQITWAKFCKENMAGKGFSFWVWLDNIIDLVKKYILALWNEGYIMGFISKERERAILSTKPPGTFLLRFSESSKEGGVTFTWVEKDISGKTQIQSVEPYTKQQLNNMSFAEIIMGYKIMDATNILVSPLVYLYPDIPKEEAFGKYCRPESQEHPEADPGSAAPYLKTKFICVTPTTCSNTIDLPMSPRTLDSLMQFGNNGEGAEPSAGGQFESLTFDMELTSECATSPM

`COc1ccc(-c2cc(-c3nnc(SCC(=O)Nc4ccc(/C(C)=N\O)cc4)n3-c3ccccc3)c3cc(OC)ccc3n2)cc1`: the Drug metabolism worked out at 30% in [1] and 15% in [10]. Also, the inhibition entry in test [2], in [3], in [4], in [5], in test [6] and in test [7] was “inactive” throughout. In addition, the inhibition entry in test [8], in test [9], in [11], in [12], in test [13] and in test [14] was “inactive” in each case.
For `COc1ccc2nc(-c3ccc(OC)c(OC)c3)cc(-c3nnc(SCC(=O)Nc4ccc(/C(C)=N\O)cc4)n3-c3ccccc3)c2c1`, the figures for the Drug metabolism in test [1] and in test [10] were 30% and 15%, respectively. Moreover, the inhibition result in test [2], in [3], in test [4], in test [5], in test [6] and in test [7] was “inactive” throughout. Also, the inhibition result in test [8], in test [9], in test [11], in [12], in test [13] and in test [14] was “inactive” in each case.
Turning to `C=CCn1c(SCC(=O)Nc2ccc(/C(C)=N\O)cc2)nnc1-c1cc(-c2ccc(OC)cc2)nc2ccccc12`, the inhibition of growth at 10 µM in the test on RPMI-8226 came to 81%; with K562, 81%; in the test with T47D, 100%; in the test with CCRF-CEM it was 81%; with MOLT-4 it was 81%; in the test with HL-60(TB) it was 100%. Moreover, the “growth inhibition (GI)” value in the test on A549, in the test with COLO 205 and in the test on NCI-H522 was “Active” throughout.
